Reference: article PMC12495087 (ESMO Open, 2025)

Experiment: phase I study BOS172738-01: safety and tolerability
Type: in vivo, human
Method in brief: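 Patients received at least one dose of oral drug given once daily in 28-day cycles. Part A escalated 10–150 mg, by accelerated titration (dose doubling) and then 3+3 Fibonacci steps; part B used 75 mg. AEs were graded by CTCAE v4.03 from first dose to 31 days after last dose. DLTs counted in cycle 1. Missing causality was scored as related and missing grade as grade 3.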

[1] = any causality and grade, overall n = 117
[2] = overall total, n = 117, listed as BOS
[3] = part A, all dose levels, n = 67

COc1cc2cc(-c3ccc(CC(=O)Nc4cc(C(C)(C)C(F)(F)F)no4)cn3)cnc2cc1OC [BOS172738]
grade ≥3 TEAE of either hypertension or liver enzyme elevations (BOS172738-treated patients): 2%
Any TEAE (all pooled 75 mg, n = 70): 70 (100) n (%)
Any TEAE leading to BOS discontinuation (all pooled 75 mg, n = 70): 13 (19) n (%)
Any TEAE leading to BOS dose interruption (all pooled 75 mg, n = 70): 46 (66) n (%)
Any TEAE leading to BOS dose reduction (all pooled 75 mg, n = 70): 14 (20) n (%)
Any TEAE leading to study discontinuation (all pooled 75 mg, n = 70): 9 (13) n (%)
Any TEAE related to BOS leading to BOS discontinuation (all pooled 75 mg, n = 70): 6 (9) n (%)
Any TEAE related to BOS leading to study discontinuation (all pooled 75 mg, n = 70): 2 (3) n (%)
Any TEAE resulting in death (all pooled 75 mg, n = 70): 3 (4) n (%)
Any TEAE, grade ≥3 (all pooled 75 mg, n = 70): 57 (81) n (%)
Serious TEAEs related to BOS (all pooled 75 mg, n = 70): 4 (6) n (%)
Serious TEAEs, any (all pooled 75 mg, n = 70): 35 (50) n (%)
TEAE related to BOS, CTCAE grade ≥3: Anemia (all pooled 75 mg, n = 70): 4 (6) n (%)
TEAE related to BOS, CTCAE grade ≥3: Asthenia (all pooled 75 mg, n = 70): 1 (1) n (%)
TEAE related to BOS, CTCAE grade ≥3: Blood creatinine phosphokinase increased (all pooled 75 mg, n = 70): 14 (20) n (%)
TEAE related to BOS, CTCAE grade ≥3: Diarrhea (all pooled 75 mg, n = 70): 1 (1) n (%)
TEAE related to BOS, CTCAE grade ≥3: Hypophosphatemia (all pooled 75 mg, n = 70): 4 (6) n (%)
TEAE related to BOS, CTCAE grade ≥3: Lymphopenia (all pooled 75 mg, n = 70): 2 (3) n (%)
TEAE related to BOS, CTCAE grade ≥3: Muscular weakness (all pooled 75 mg, n = 70): 1 (1) n (%)
TEAE related to BOS, CTCAE grade ≥3: Myositis (all pooled 75 mg, n = 70): 0 n (%)
TEAE related to BOS, CTCAE grade ≥3: Neutropenia (all pooled 75 mg, n = 70): 2 (3) n (%)
TEAE related to BOS, CTCAE grade ≥3: Neutrophil count decreased (all pooled 75 mg, n = 70): 9 (13) n (%)
TEAE related to BOS, any (all pooled 75 mg, n = 70): 57 (81) n (%)
TEAE related to BOS, grade ≥3 (all pooled 75 mg, n = 70): 34 (49) n (%)
TEAE: anemia [1]: 46 (39%) n (%)
TEAE: aspartate aminotransferase increased [1]: 48 (41%) n (%)
TEAE: blood creatine phosphokinase increased [1]: 72 (62%) n (%)
TEAE: constipation [1]: 30 (26%) n (%)
TEAE: diarrhea [1]: 41 (35%) n (%)
TEAE: dyspnea [1]: 34 (29%) n (%)
TEAE: facial edema [1]: 31 (26%) n (%)
TEAE: fatigue [1]: 33 (28%) n (%)
TEAE: hypophosphatemia [1]: 31 (26%) n (%)
treatment discontinued due to TEAEs (final data cut-off, 117 patients): 20%
myositis leading to dose interruption (in total): 6%
severity of BOS172738-related TEAEs (in vivo): mostly grade 1-2
TEAE resulting in death: dyspnea (overall): 2%
patients discontinued from the study due to BOS172738-related TEAEs (overall): 4%
deaths considered related to BOS172738 (overall n = 117): None
serious TEAE related to BOS172738: muscular weakness (overall n = 117): 3 (3%) n (%)
serious TEAE related to BOS172738: myositis (overall n = 117): 2 (2%) n (%)
serious TEAE: anemia (overall n = 117): 4 (3%) n (%)
serious TEAE: dyspnea (overall n = 117): 8 (7%) n (%)
serious TEAE: pneumonia (overall n = 117): 7 (6%) n (%)
Any TEAE (overall total, n = 117): 117 (100) n (%)
Any TEAE leading to BOS discontinuation (overall total, n = 117): 30 (26%) n (%)
Any TEAE leading to BOS dose interruption (overall total, n = 117): 78 (67%) n (%)
Any TEAE leading to study discontinuation (overall total, n = 117): 18 (15) n (%)
Any TEAE related to BOS leading to BOS discontinuation (overall total, n = 117): 16 (14%) n (%)
Any TEAE related to BOS leading to study discontinuation (overall total, n = 117): 5 (4) n (%)
Any TEAE resulting in death (overall total, n = 117): 11 (9%) n (%)
Any TEAE, grade ≥3 (overall total, n = 117): 98 (84%) n (%)
Serious TEAEs related to BOS (overall total, n = 117): 16 (14%) n (%)
Serious TEAEs, any (overall total, n = 117): 67 (57%) n (%)
TEAE related to BOS, CTCAE grade ≥3: Anemia (overall total, n = 117): 10 (9%) n (%)
TEAE related to BOS, CTCAE grade ≥3: Asthenia (overall total, n = 117): 2 (2) n (%)
TEAE related to BOS, CTCAE grade ≥3: Blood creatinine phosphokinase increased (overall total, n = 117): 29 (25%) n (%)
TEAE related to BOS, CTCAE grade ≥3: Diarrhea (overall total, n = 117): 3 (3) n (%)
TEAE related to BOS, CTCAE grade ≥3: Hypophosphatemia (overall total, n = 117): 6 (5) n (%)
TEAE related to BOS, CTCAE grade ≥3: Lymphopenia (overall total, n = 117): 3 (3) n (%)
TEAE related to BOS, CTCAE grade ≥3: Muscular weakness (overall total, n = 117): 3 (3) n (%)
TEAE related to BOS, CTCAE grade ≥3: Myositis (overall total, n = 117): 2 (2) n (%)
TEAE related to BOS, CTCAE grade ≥3: Neutropenia (overall total, n = 117): 4 (3) n (%)
TEAE related to BOS, CTCAE grade ≥3: Neutrophil count decreased (overall total, n = 117): 12 (10%) n (%)
TEAE related to BOS, any (overall total, n = 117): 99 (85%) n (%)
TEAE related to BOS, grade ≥3 (overall total, n = 117): 63 (54%) n (%)
Any TEAE leading to BOS discontinuation [2]: 30 (26) n (%)
Any TEAE leading to BOS dose interruption [2]: 78 (67) n (%)
Any TEAE leading to BOS dose reduction [2]: 29 (25) n (%)
Any TEAE related to BOS leading to BOS discontinuation [2]: 16 (14) n (%)
Any TEAE resulting in death [2]: 11 (9) n (%)
Any TEAE, grade ≥3 [2]: 98 (84) n (%)
Serious TEAEs, any [2]: 67 (57) n (%)
TEAE related to BOS, CTCAE grade ≥3: Anemia [2]: 10 (9) n (%)
TEAE related to BOS, CTCAE grade ≥3: Blood creatinine phosphokinase increased [2]: 29 (25) n (%)
TEAE related to BOS, CTCAE grade ≥3: Neutrophil count decreased [2]: 12 (10) n (%)
TEAE related to BOS, any [2]: 99 (85) n (%)
TEAE related to BOS, grade ≥3 [2]: 63 (54) n (%)
DLT event (one patient) (part A, 75 mg cohort): blood creatine phosphokinase increased
DLT event (one patient) (part A, 100 mg cohort): muscle weakness and blood creatine phosphokinase increased
DLT event (one patient) (part A, 150 mg cohort): capillary leak syndrome
maximum tolerated dose (MTD) (part A, 10-150 mg orally once daily): not reached
patients with dose-limiting toxicities (part A, 10-150 mg orally once daily, cycle 1): three
Any TEAE [3]: 67 (100) n (%)
Any TEAE leading to BOS discontinuation [3]: 23 (34) n (%)
Any TEAE leading to BOS dose interruption [3]: 45 (67) n (%)
Any TEAE leading to BOS dose reduction [3]: 19 (28) n (%)
Any TEAE leading to study discontinuation [3]: 11 (16) n (%)
Any TEAE related to BOS leading to BOS discontinuation [3]: 14 (21) n (%)
Any TEAE related to BOS leading to study discontinuation [3]: 4 (6) n (%)
Any TEAE resulting in death [3]: 9 (13) n (%)
Any TEAE, grade ≥3 [3]: 57 (85) n (%)
Serious TEAEs related to BOS [3]: 12 (18) n (%)
Serious TEAEs, any [3]: 39 (58) n (%)
TEAE related to BOS, CTCAE grade ≥3: Anemia [3]: 7 (10) n (%)
TEAE related to BOS, CTCAE grade ≥3: Asthenia [3]: 2 (3) n (%)
TEAE related to BOS, CTCAE grade ≥3: Blood creatinine phosphokinase increased [3]: 19 (28) n (%)
TEAE related to BOS, CTCAE grade ≥3: Diarrhea [3]: 3 (4) n (%)
TEAE related to BOS, CTCAE grade ≥3: Hypophosphatemia [3]: 3 (4) n (%)
TEAE related to BOS, CTCAE grade ≥3: Lymphopenia [3]: 1 (1) n (%)
TEAE related to BOS, CTCAE grade ≥3: Muscular weakness [3]: 3 (4) n (%)
TEAE related to BOS, CTCAE grade ≥3: Myositis [3]: 2 (3) n (%)
TEAE related to BOS, CTCAE grade ≥3: Neutropenia [3]: 4 (6) n (%)
TEAE related to BOS, CTCAE grade ≥3: Neutrophil count decreased [3]: 5 (7) n (%)
